In ChEMBL document CHEMBL1649356, “Triterpenoids from Aglaia abbreviata and their cytotoxic activities” (J Nat Prod, 2010):

Key:
Type in all cases: functional, cell-based
[1] = system: MCF7; assay: Cytotoxicity against human MCF7 cells after 48 hrs by MTT assay; conditions: MCF7, 48 h
Procedure, shortened: (§1)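 Cells grown in RPMI-1640 or DMEM with 10% FBS, 5% CO2, 37 °C. Adherent cells seeded and allowed 12 h to attach before compound addition; suspension cells seeded just before addition; initial density 1 × 10^5 cells/mL. Compound at 0.1, 1, 10, 100, 500 µM, triplicate, 48 h; doxorubicin positive control. Viability by MTT; IC50 by Reed and Muench method.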

[2] = Cytotoxicity against human MCF7/ADR cells after 48 hrs by MTT assay; conditions: NCI/ADR-RES; procedure, shortened: as §1
[3] = system: KB; assay: Cytotoxicity against human KB cells after 48 hrs by MTT assay; procedure, shortened: as §1
[4] = system: SMMC-7721; assay: Cytotoxicity against human SMMC7721 cells after 48 hrs by MTT assay; conditions: SMMC-7721, 48 h; procedure, shortened: as §1
[5] = system: K562; assay: Cytotoxicity against human K562 cells after 48 hrs by MTT assay; conditions: K562, 48 h; procedure, shortened: as §1
[6] = Cytotoxicity against human KB/VCR cells after 48 hrs by MTT assay; procedure, shortened: as §1

SMILES | IC50 [1] [nM] | IC50 [2] [nM] | IC50 [3] [nM] | IC50 [4] [nM] | IC50 [5] [nM] | IC50 [6] [nM]
CC(=O)[C@H]1CC[C@]2(C)[C@@H]1CC[C@@H]1[C@@]3(C)CC[C@@H](O)C(C)(C)[C@@H]3CC[C@]12C [AGLAIABBREVIATIN C] | > 10000 | > 10000 | > 10000 | > 10000 | > 10000 | 1100
CC(=O)O[C@@H]1CC[C@]2(C)[C@H]3CC[C@@H]4[C@@H]([C@]5(C)C=CC(=O)O5)CC[C@@]4(C)[C@]3(C)CC[C@H]2C1(C)C [AGLAIABBREVIATIN B] | > 10000 | > 10000 | > 10000 | > 10000 | > 10000 | > 10000
CC(=O)O[C@@H]1CC[C@]2(C)[C@H]3CC[C@@H]4[C@@H]([C@@](C)(O)CCCC(C)(C)OO)CC[C@@]4(C)[C@]3(C)CC[C@H]2C1(C)C [AGLAIABBREVIATIN F] | > 10000 | 5500 | 600 | 1400 | 460 | 310
COc1cccc2c1C(=O)c1c(O)c3c(c(O)c1C2=O)C[C@@](O)(C(=O)CO)C[C@@H]3O[C@H]1C[C@H](N)[C@H](O)[C@H](C)O1 [DOXORUBICIN] | 540 | > 10000 | 12 | 370 | 170 | 450
CC1(C)C=CC[C@@](C)([C@H]2CC[C@]3(C)[C@@H]2CC[C@@H]2[C@@]4(C)CCC(=O)C(C)(C)[C@@H]4CC[C@]23C)O1 [AGLAIABBREVIATIN D] | > 10000 | > 10000 | 1200 | 2100 | 1200 | 960
CC1(C)C(=O)CC[C@]2(C)[C@H]3CC[C@@H]4[C@@H]([C@]5(C)C=CC(=O)O5)CC[C@@]4(C)[C@]3(C)CC[C@@H]12 [AGLAIABBREVIATIN A] | > 10000 | > 10000 | > 10000 | > 10000 | > 10000 | > 10000
C=C(C/C=C/C(C)(C)O)[C@H]1CC[C@]2(C)[C@@H]1CC[C@@H]1[C@@]3(C)CCC(=O)C(C)(C)[C@@H]3CC[C@]12C [AGLAIABBREVIATIN E] | > 10000 | > 10000 | 2700 | 4200 | 1800 | 830
